We go through one compound from PMC4285624 (Biochemical pharmacology, 2014).

Broadly, the IC50 is the point on the concentration scale where inhibition reaches its midpoint.

Molecules are shown by their SMILES.

The test system of one data set is lung cancer cell line. The following applies: cited from earlier work.
Data set [1] deals with peripheral blood lymphocytes. The following applies: cited from earlier work.
For data set [2] the following is noted: cited from earlier work.
The target of data set [3] is Full length, heterotrimeric human RPA (fl-RPA) (Homo sapiens, UniProt P27694). In words: EMSA of full length RPA binding to ssDNA. Format: biochemical. The following applies: read-out: In vitro IC50, RPA-DNA binding, compounds titrated 1–125 μM. Summed up: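 Recombinant full-length heterotrimeric human RPA (50 nM, E. coli-expressed) was preincubated 30 min with DMSO-dissolved compound (DMSO ≤5%). Bound and free DNA were separated on 6% native gels and quantified by phosphorimager. IC50 came from nonlinear regression; three independent determinations.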
Sequence of Full length, heterotrimeric human RPA (fl-RPA) (P27694 whole entry): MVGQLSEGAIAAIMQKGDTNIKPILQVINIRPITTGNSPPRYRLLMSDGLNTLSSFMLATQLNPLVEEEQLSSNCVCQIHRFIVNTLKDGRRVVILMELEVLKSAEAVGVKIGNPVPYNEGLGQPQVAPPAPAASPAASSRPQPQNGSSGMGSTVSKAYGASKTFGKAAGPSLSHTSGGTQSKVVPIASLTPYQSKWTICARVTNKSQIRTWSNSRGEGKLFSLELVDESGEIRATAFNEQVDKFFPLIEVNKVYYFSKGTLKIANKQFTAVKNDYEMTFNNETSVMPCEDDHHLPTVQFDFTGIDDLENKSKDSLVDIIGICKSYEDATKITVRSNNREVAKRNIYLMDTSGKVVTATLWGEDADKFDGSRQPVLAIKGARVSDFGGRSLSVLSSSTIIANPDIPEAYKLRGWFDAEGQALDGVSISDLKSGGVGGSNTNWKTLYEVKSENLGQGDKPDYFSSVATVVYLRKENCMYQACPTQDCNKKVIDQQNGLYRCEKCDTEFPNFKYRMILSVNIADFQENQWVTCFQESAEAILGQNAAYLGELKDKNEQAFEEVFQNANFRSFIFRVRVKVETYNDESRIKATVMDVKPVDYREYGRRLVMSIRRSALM
Sequence of Full length, heterotrimeric human RPA (fl-RPA) (P15927 whole entry partner): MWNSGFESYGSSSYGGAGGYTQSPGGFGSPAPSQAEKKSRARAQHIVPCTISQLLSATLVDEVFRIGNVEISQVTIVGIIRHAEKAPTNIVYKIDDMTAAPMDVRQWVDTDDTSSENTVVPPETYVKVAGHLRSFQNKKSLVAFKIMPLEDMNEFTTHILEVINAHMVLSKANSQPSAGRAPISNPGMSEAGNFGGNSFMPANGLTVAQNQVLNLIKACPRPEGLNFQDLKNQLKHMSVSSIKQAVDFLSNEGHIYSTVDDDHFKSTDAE
Sequence of Full length, heterotrimeric human RPA (fl-RPA) (P35244 whole entry partner): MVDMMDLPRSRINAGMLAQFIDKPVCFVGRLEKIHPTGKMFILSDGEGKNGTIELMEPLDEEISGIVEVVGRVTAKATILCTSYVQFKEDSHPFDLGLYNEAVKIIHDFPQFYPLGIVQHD
Background: In EMSA bound probe runs differently from free probe, usually more slowly.

For the next data set, the target named is RPA DBD-A/B (Homo sapiens, UniProt P27694). In words: EMSA of RPA DBD-A/B binding to DNA. Format: biochemical. The following applies: 150 nM DBD-A/B, compounds 25–100 μM. Summed up:
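The RPA181–432 DBD-A/B fragment was expressed in E. coli BL21(DE3) as a SUMO-His6 fusion (0.5 mM IPTG, 3 h, 37 °C). It was Ni-NTA purified, SUMO-cleaved with ULP1, and polished by size exclusion. Protein was preincubated 30 min with compound, then mixed with 2.5 nM 5′-32P 34-base DNA for 5 min at room temperature. Products were run on 6% native gels at 4 °C and quantified by phosphorimager.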

Sequence of RPA DBD-A/B (P27694 181-432): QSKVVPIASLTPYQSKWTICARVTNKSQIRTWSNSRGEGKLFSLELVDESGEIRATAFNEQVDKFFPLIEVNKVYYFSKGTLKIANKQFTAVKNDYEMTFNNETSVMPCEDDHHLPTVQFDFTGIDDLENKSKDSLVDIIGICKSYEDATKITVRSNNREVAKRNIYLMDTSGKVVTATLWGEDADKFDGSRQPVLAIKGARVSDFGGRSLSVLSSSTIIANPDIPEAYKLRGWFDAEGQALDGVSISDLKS

As for `CCOc1ccc2cc(C3CC(c4ccc(Br)cc4)=NN3C(=O)CCC(=O)O)c(Cl)nc2c1` (stereo not drawn) [TDRL-505], the “synergy with Pt” value in the data set on lung cancer cell line (lung cancer cell line, published data) was “synergy”. The synergy with etoposide result in the data set with lung cancer cell line (lung cancer cells, flow cytometry based Annexin-PI staining assay) is on record as “highly synergistic”. Also, the “cytotoxic effects on peripheral blood lymphocytes” value in data set [1] is on record as “minimal cytotoxic effects”. The cell cycle effect result in data set [2] is reported as “G1 cell cycle arrest”. In addition, in data set [3], the IC50 came to 38 µM. In addition, at RPA DBD-A/B, the “inhibition of RPA DBD-A/B-DNA interaction” value is listed as “inhibit RPA DBD-A/B-DNA interaction”.
